Values after ≈ are worked out from the molar mass of the structure shown. Active and inactive are the calls of the source. No cut-off for these calls is given here.
What was measured:
L1210 = experiment: Cytotoxicity against mouse L1210 cells at 5.1 ug/ml after 48 hrs; format: functional, cell-based
In short: (§1)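 KB (human oral epidermoid carcinoma) or L1210 (mouse leukemia) cells were incubated at 37 °C for 48 h in medium with graded concentrations of compound, dissolved in 0.6% Me2SO. IC50 was read from a plot of log concentration against growth rate of the treated cells.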

KB = experiment: Cytotoxicity against human KB cells at 3.7 ug/ml after 48 hrs; format: functional, cell-based; in short: as §1
Cryptococcus neoformans = experiment: Antimicrobial activity against Cryptococcus neoformans IFM46914; format: functional
Staphylococcus aureus = experiment: Antimicrobial activity against Staphylococcus aureus 209P; format: functional, organism-based
Micrococcus luteus = experiment: Antimicrobial activity against Micrococcus luteus IFM2066; format: functional
Trichophyton benhamiae [1] = experiment: Antimicrobial activity against Trichophyton mentagrophytes; format: functional, Arthroderma benhamiae
Trichophyton benhamiae [2] = experiment: Antimicrobial activity against Trichophyton mentagrophytes IFM45110; format: functional, Arthroderma benhamiae

In the case of `C=C1CC[C@@H]2CCC3C(=O)N/C(=C/C(C)CC(=O)C1)C3(O)C2(C)C` (stereo partly drawn), the Activity (L1210) is reported as “inactive”, the Activity (KB) is reported as “inactive” and the MIC (Cryptococcus neoformans) is reported as 4.16 µg/mL (≈ 12.6 µM). For the same compound, the Activity (Staphylococcus aureus) was “inactive”.
`C=C1CC[C@@H]2CCC3=C(C2(C)C)[C@@](O)(C/C(C)=C/[C@@H](O)C1)NC3=O` was tested, and the Activity (L1210) was “inactive”, the Activity (KB) was “inactive” and the Activity (Staphylococcus aureus) was “inactive”.
`C=C1CC[C@@H]2CCC3=C([C@@H](C/C(C)=C/[C@@H](O)C1)N(C)C3=O)C2(C)C` was tested, and the Activity (L1210) was “inactive”, the Activity (KB) was “inactive” and the Activity (Staphylococcus aureus) was “inactive”.
In the case of `C=C1CC[C@@H]2CCC3=C([C@@H](C/C(C)=C/[C@@H](O)C1)NC3=O)C2(C)C` [CESPITULACTAM D], the Activity (L1210) is reported as “inactive”, the Activity (KB) is reported as “inactive” and the MIC (Micrococcus luteus) is reported as 4.16 µg/mL (≈ 13.2 µM). For the same compound, the Activity (Staphylococcus aureus) was “inactive”.
In the case of `C=C1CC[C@@H]2CCC3=C([C@@H](C/C(C)=C/[C@@H](OC(C)=O)C1)NC3=O)C2(C)C` [CESPITULACTAM E], the Activity (L1210) is reported as “inactive”, the Activity (KB) is reported as “inactive” and the Activity (Staphylococcus aureus) is reported as “inactive”. It also gave an MIC (Trichophyton benhamiae [1]) of 4.16 µg/mL (≈ 11.6 µM).
For `C=C1CC[C@@H]2CCC3=C(C2(C)C)[C@@](O)(C/C(C)=C/[C@@H](O)C1)N(CC)C3=O` [CESPITULACTAM G], the Activity (L1210) was “inactive”, the Activity (KB) was “inactive” and the MIC (Trichophyton benhamiae [2]) was 2.08 µg/mL (≈ 5.79 µM). The Activity (Staphylococcus aureus) was “inactive”.
For `C=C1CC[C@@H]2CCC3=C([C@@H](C/C(C)=C/[C@@H](O)C1)N(CCc1c[nH]c4ccccc14)C3=O)C2(C)C` [CESPITULACTAM J], the Activity (L1210) was “inactive”, the Activity (KB) was “inactive” and the MIC (Cryptococcus neoformans) was 4.16 µg/mL (≈ 9.07 µM). The MIC (Micrococcus luteus) was 4.16 µg/mL (≈ 9.07 µM), the Activity (Staphylococcus aureus) was “inactive” and the MIC (Trichophyton benhamiae [1]) was 4.16 µg/mL (≈ 9.07 µM).
`C=C1CC[C@@H]2CC[C@@H]3C(=O)N(CCc4ccc(O)cc4)C(=C3C2(C)C)C/C(C)=C/[C@@H](O)C1` [CESPITULACTAM K] was tested, and the Activity (L1210) was “Active”, the Activity (KB) was “Active” and the MIC (Cryptococcus neoformans) was 4.16 µg/mL (≈ 9.55 µM). The MIC (Micrococcus luteus) was 4.16 µg/mL (≈ 9.55 µM) and the Activity (Staphylococcus aureus) was “inactive”.

From ChEMBL document CHEMBL1141447, “Nitrogen-containing verticillene diterpenoids from the Taiwanese soft coral Cespitularia taeniata” (2007)
